# Compound activity: PubChem BioAssay, several laboratories
# HTR5A inv ag: HTR5A inverse agonists in luminescence cell assay, primary screen, counter-screen for OPRM1-OPRD1 heterodimer inverse agonist project, full-deck HTS; HTR5A cell line, inverse agonism; inhibition, % at 9.3 µM; actives 0.083% (n = 340,000); in the data active = inhibition mostly above about 23%, no sharp cut-off; inactive = mostly below about 18%;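 also: 0% = cells with DMSO and 100% = no-cell wells with DMSO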
# Target sequence (P47898 whole entry, looked up): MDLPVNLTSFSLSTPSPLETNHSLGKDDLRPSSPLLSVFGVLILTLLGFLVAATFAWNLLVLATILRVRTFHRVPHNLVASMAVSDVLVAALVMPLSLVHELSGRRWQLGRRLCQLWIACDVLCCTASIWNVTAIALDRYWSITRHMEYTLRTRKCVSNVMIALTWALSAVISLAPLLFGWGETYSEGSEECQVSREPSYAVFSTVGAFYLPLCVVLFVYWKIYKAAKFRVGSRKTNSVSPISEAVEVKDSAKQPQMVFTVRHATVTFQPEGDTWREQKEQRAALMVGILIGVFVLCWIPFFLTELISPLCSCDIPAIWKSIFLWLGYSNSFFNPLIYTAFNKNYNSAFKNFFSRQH
# MOR-DOR inv ag: inverse agonists of MOR-DOR heterodimerization, primary screen, cell-based, luminescence. Mu-type opioid receptor (Homo sapiens) + Delta-type opioid receptor (Homo sapiens), …. cell-based MOR-DOR heterodimer luminescence, inverse agonism. inhibition, % at 9.3 µM. actives 0.21% (n = 340,000); in the data active = inhibition above about 22%, passing the limit was not always enough;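 also: 0% = cells with DMSO and 100% = wells without cells with DMSO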
# Hep lipid drop: inhibitors of hepatocyte lipid droplet formation, primary screen, imaging, high-throughput imaging, BODIPY stain | AID 1656, 2009 | inhibition, % at 6.5 µM | actives 0.4% (n = 240,000) | AML12 mouse hepatocytes, oleate lipid droplets;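 active = lipid droplet intensity inhibited by at least 50%, with more than 500 cells counted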
#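 Assay system: AML12 mouse liver cells | Compound: 6.5 µM single-point dosing | Schedule: Overnight exposure | Technique: Fluorescence imaging, 20x objective, two fields per well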
# HTR5A ag: HTR5A agonists in luminescence cell assay, primary screen, counter-screen for OPRM1-OPRD1 heterodimer agonist project, full-deck HTS; 5-hydroxytryptamine receptor 5A (Homo sapiens), P47898; cell-based; activation, % at 9.3 µM; actives 0.61% (n = 340,000); in the data active = activation mostly above about 9.5%, no sharp cut-off; inactive = mostly below about 7.6%;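 also: 0% = cells with vehicle only and 100% = reference agonist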
# OPRM1-OPRD1 ag: agonists of OPRM1-OPRD1 heterodimerization, primary screen, cell-based, luminescence. Mu-type opioid receptor (Homo sapiens) + Delta-type opioid receptor (Homo sapiens), …. cells. actives 0.3% (n = 340,000). activation, % at 9.3 µM; in the data active = activation above about 18%;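 also: 0% = vehicle-treated cells and 100% = reference agonist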
# * hit, by the source's call; x = no result shown. Shown are actives, neighbours in structure and some others; about 1.4% of the full set was active somewhere.
SMILES,HTR5A inv ag,MOR-DOR inv ag,Hep lipid drop,HTR5A ag,OPRM1-OPRD1 ag
O=C(Nc1cc(Cl)cc(Cl)c1)c1ccno1,9,15,-31,-2,-3
O=C1Nc2ccccc2/C1=N/N=C/c1cccc(O)c1,19,5,5,3,-1
c1ccc(CCNC2=NCCS2)cc1,-15,-6,-6,3,1
COc1ccc(Br)cc1/C=C/C(=O)Nc1ccc2ccccc2c1,-5,4,52*,4,-1
CSc1ccccc1NC(=O)c1cc(-c2cccnc2)nc2ccc(Br)cc12,-33,-1,x,13*,0
COC(=O)c1ccc(CNC(=O)C23CC4CC(CC(C4)C2)C3)cc1,-3,-8,-11,0,1
O=S(=O)(c1ccc(Cl)cc1)N1CCCC(C(F)(F)F)C1 (stereo not given),-10,-33,5,3,6
CCCN1CCN(C(=O)C(NC(=O)c2ccco2)C(C)C)CC1 (stereo not given),-38,-2,5,13,0
Cc1ccc(CNC(=O)c2ccc(Cl)c(S(=O)(=O)N3CCCCC3)c2)cc1,14,12,x,-6,-3
O=c1c2ccccc2nc2n1CCc1c-2[nH]c2ccccc12,-29,-40,x,14,7
Cc1nc2c(C(=O)N3CCOCC3)cnn2c(C)c1Cc1ccc(Cl)cc1,-18,-20,x,12*,4
O=C(CSC1=NCCS1)c1ccc(Cl)cc1,-30,-13,-3,11*,2
Cc1ccc(C(=O)NCC(=O)OCC(=O)Nc2ccc3[nH]c(=O)[nH]c3c2)cc1,-6,8,x,1,-1
CCOCCn1c(SCc2ccc(C)cc2)nc2c1c(=O)[nH]c(=O)n2C,-32,0,x,13*,0
O=C(CSc1ccc(Cl)cc1)NN=C1CCCCCC1,12,-11,-4,12*,2
O=c1cc2oc3cc(O)c(O)cc3c(-c3ccccc3[N+](=O)[O-])c-2cc1O,44*,50*,-8,-11,-9
Cc1ccc(-n2nc3c(=O)n(C(C)C(=O)NCCCc4ccccc4)nc(C)c3c2C)cc1 (stereo not given),14,0,43,-4,0
Cn1ccnc1SCC(=O)Nc1cc(F)ccc1F,6,6,1,-2,-1
COC(=O)Cc1csc(Nc2ccccc2)n1,-2,9,-13,0,-2
CC1(C)CC(=O)c2cc3c(N)c(C(=O)NCc4ccccc4)sc3nc2C1,-39,-3,x,11*,1
c1ccc2c(c1)Oc1ccccc1S2,-52,17,x,13*,-3
COc1ccc(C2=C(CC(=O)O)C(=O)CC2)cc1,0,6,1,0,-1
CCC(NCc1cccnc1)c1ccc(OC)c(OC)c1 (stereo not given),-4,2,x,-4,0
CCOC(=O)c1c(SCCN2CCCC2)n(-c2ccccc2)c(=S)n(-c2ccccc2)c1=O,14,58*,x,-4,-12
CCCc1nc2ccccc2c(C(=O)N(CC)CC(=O)NCc2cccs2)c1CC,-7,12,x,-1,-2
SMILES,HTR5A inv ag,MOR-DOR inv ag,Hep lipid drop,HTR5A ag,OPRM1-OPRD1 ag
O=C(NCCNc1ccc([N+](=O)[O-])cc1C(F)(F)F)c1ccccc1,10,-4,7,0,1
COc1ccc(-c2nc(NC(=O)c3ccc(OCC(=O)Nc4ccc(F)cc4)c(OC)c3)sc2C)cc1,6,-102,10,15*,19*
C/C(CC(=O)Nc1ccc(C)c(Cl)c1)=N\NC(=O)Cc1ccccc1,-32,-7,2,12*,1
S=C(NCc1cccnc1)Nc1ccc(Cl)cc1,-12,21,x,4,-4
O=C(NCCNc1ccc([N+](=O)[O-])cc1C(F)(F)F)c1cccc(F)c1,6,-9,-2,14*,2
O=C(NCCc1c[nH]c2ccccc12)C(=O)NCC1OCCN1S(=O)(=O)c1ccc(F)cc1 (stereo not given),-35,0,-10,11,0
CCCN1C(=S)c2ccccc2C1c1ccccc1 (stereo not given),-4,8,-13,1,-2
c1ccc(Nc2nc(N3CCCC3)nc(N3CCCC3)n2)cc1,20,-8,x,13*,2
CCCC(=O)NC1=C(C#N)C2(CCCC2)Cc2ccccc21,-26,1,11,11*,0
Cc1ccc(-c2cc(-c3ccccc3)nc(NN)n2)cc1,33*,43*,22,-9,-9
O=C(CCc1ccccc1)NC(NC(=S)Nc1ccc(Cl)cc1)C(Cl)(Cl)Cl (stereo not given),-11,-94,-8,12*,17
CC(C)(C)CC(=O)N1CCC(c2nc3c(nnn3Cc3c(F)cccc3Cl)c(=O)[nH]2)CC1,27,8,x,11*,-1
CNC(=S)NCCN1CCOCC1,14,7,-5,13*,-1
CC(C)CSc1nc2c(c(=O)[nH]c(=O)n2C)n1CC(O)COc1cccc2ccccc12 (stereo not given),-29,-32,x,13*,6
Cc1cccc(Nc2nc(CC(=O)O)cs2)c1,5,1,1,11*,0
COc1ccc(NC(=O)c2ccc(F)cc2)cc1S(=O)(=O)Nc1cc(C)ccc1Br,-9,-33,15,12*,5
COc1ccc(Cl)cc1NC(=O)c1cc(-c2ccccc2O)n[nH]1,0,-71,1,0,12
Nc1ccc(S(=O)(=O)c2cc(O)c3ccccc3c2O)cc1,0,-30,x,0,7
N/C(=N\OC(=O)c1ccc2ccccc2c1)c1ccccc1Cl,-75,-89,10,29*,22*
CCOc1cc(/C=N/N=C(N)N)ccc1OCc1ccc(Cl)cc1,-17,-39,3,2,7
O=C(Nc1ccc2c(c1)OCO2)C1COc2ccccc2O1 (stereo not given),4,10,x,4,-2
CC(C)C[C@H]1CN=C(Nc2ccccc2)N1CCc1cccc(F)c1,-9,-1,x,4,0
Cc1cc(C)n2nc(NCc3cccc(Br)c3)nc2n1,-36,-3,6,12*,1
